Only some compounds are listed: those with a hit (about 1.7% of all), similar ones and a draw of the others.
CAL PDZ FP-1 = blocks peptide binding to the human CAL PDZ domain | inhibition, % at 24.9 µM | 300,000 compounds, 0.92% hits | Q9HD26 | purified CAL PDZ, TMR-peptide fluorescence polarization, 1 h;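 active = mean inhibition of at least 30% with at least half of replicates also reaching 30%; inconclusive = no clear call, values can overlap the other calls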;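 also: 0% = DMSO neutral control and 100% = excess unlabeled competitor peptide PRC23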
Rce1 inhib = yeast Ras-converting enzyme inhibition; 290,000 compounds, 0.27% hits; AID 2563; yeast membranes, quenched prenylated peptide cleavage fluorescence; calls only;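 active = fall in fluorescence gain of 50% or more versus controls, with final raw signal at or below 3038400; inconclusive = same 50% fall but final raw signal above 3038400; inactive = fall in fluorescence gain under 50%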;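 also: plate controls were neutral control wells for no effect and wells lacking membranes for full effect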
Target sequence (Q03530 whole entry, looked up): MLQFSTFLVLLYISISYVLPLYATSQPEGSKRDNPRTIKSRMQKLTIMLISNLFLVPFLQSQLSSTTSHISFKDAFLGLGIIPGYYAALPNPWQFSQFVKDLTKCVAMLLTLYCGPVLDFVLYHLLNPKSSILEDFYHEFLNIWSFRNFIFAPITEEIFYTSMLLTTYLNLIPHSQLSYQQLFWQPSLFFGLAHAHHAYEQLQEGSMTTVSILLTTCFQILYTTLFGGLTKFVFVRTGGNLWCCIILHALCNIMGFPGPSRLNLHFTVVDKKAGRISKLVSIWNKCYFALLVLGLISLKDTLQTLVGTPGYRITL
AI-2 QS mod = Vibrio harveyi AI-2 quorum sensing modulation. Vibrio harveyi JMH597 AI-2 luminescence/OD600 ratio, 9 h; stronger effect = lower value; strain lacks LuxN and CqsS sensors; 0 = neutral-control median. activity change, % at 7.5 µM. 300,000 compounds, 0.4% hits. AID 2094; in the data active = activity change below about -75%, passing the limit was not always enough; inconclusive = no clear call, values can overlap the other calls;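 also: luminescence divided by OD600 gain over 9 h not by final OD600 alone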
ARNT TACC3 PPI = disruptors of human ARNT/TACC3 interaction | Q9Y6A5 | AlphaScreen His-ARNT PAS-B/GST-TACC3 binding, luminescence; TACC3 fragment carries E629A point mutation | inhibition, % at 9.99 µM | 390,000 compounds, 0.66% hits | AID 623870;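 active = mean inhibition of replicates at least 50% and at least half of replicates each reaching 50%; inconclusive = half or more replicates reach 50% but mean below 50%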;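 also: 0% = complete ARNT plus TACC3 wells and 100% = ARNT alone without TACC3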
CAL PDZ FP-2 = inhibitors of human CAL PDZ peptide binding; Q9HD26; purified CAL PDZ, TMR-peptide fluorescence polarization, 1 h; inhibition, % at 20 µM; 330,000 compounds, 0.02% hits;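 active = highest replicate inhibition of at least 40%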;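 also: plate controls were DMSO neutral control wells for no effect and unlabeled competitor peptide control wells for full effect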
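Test system: tagged CAL PDZ domain / Buffer or medium: sodium phosphate/NaCl buffer pH 7.4 with TCEP, IgG, Thesit / Reagent: TMR-labelled reporter peptide T*-PRC34 bound in PDZ groove / Compound dosing: single point, 20 µM / Schedule: 1 h incubation at room temperature before polarization reading / Technique: fluorescence polarization (mP) / Benchmarks: unlabelled peptide, DMSO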
Starred values were filed as active, the others as inactive.

`Cn1c(CC(=O)Nc2ccccc2F)nnc1SCC(=O)Nc1ccccc1Br` gave CAL PDZ FP-1 41.8*, Rce1 inhib inactive, AI-2 QS mod 21.5, ARNT TACC3 PPI -3.0 and CAL PDZ FP-2 -1.0.
For Cc1cc(C(=O)COC(=O)c2ccc(N)c([N+](=O)[O-])c2)c(C)n1Cc1ccc2c(c1)OCO2 the results were CAL PDZ FP-1 123.4*, Rce1 inhib inactive, AI-2 QS mod 12.1, ARNT TACC3 PPI -0.1 and CAL PDZ FP-2 0.0.
CC1CCCCN1C(=O)c1ccc(COc2ccc([N+](=O)[O-])cc2)o1 (centres undefined) was read as CAL PDZ FP-1 -5.0, Rce1 inhib inactive, AI-2 QS mod 19.4, ARNT TACC3 PPI 3.9 and CAL PDZ FP-2 -0.8.
O=C(/C=C/c1ccccc1[N+](=O)[O-])NCc1ccccc1Cl was read as CAL PDZ FP-1 -1.5, Rce1 inhib inactive, AI-2 QS mod -46.9, ARNT TACC3 PPI 22.2 and CAL PDZ FP-2 -0.3.
Screening O=C(CCc1ccccc1)Nc1ccc(S(=O)(=O)N2CCCC2)cc1 returned CAL PDZ FP-1 -5.5, Rce1 inhib inactive, AI-2 QS mod -89.3*, ARNT TACC3 PPI -11.8 and CAL PDZ FP-2 10.8.
For O=C(O)c1cc(N=Nc2c(O)ccc3ccccc23)cc(C(=O)O)c1 the results were CAL PDZ FP-1 6.4 and CAL PDZ FP-2 -3.8.
For Cc1ccc(NCc2ccccc2O)cc1 the results were Rce1 inhib inactive, AI-2 QS mod -37.3, ARNT TACC3 PPI -8.4 and CAL PDZ FP-2 -0.9.
O=C(N/N=C/c1cc(Br)cs1)c1c[nH]c2ccccc12 was read as Rce1 inhib inactive, AI-2 QS mod -19.9, ARNT TACC3 PPI 10.0 and CAL PDZ FP-2 -4.8.
Screening CCCn1c(SCC(=O)Nc2cc(Cl)ccc2Cl)n[nH]c1=O returned CAL PDZ FP-1 52.0*, Rce1 inhib inactive, AI-2 QS mod 36.3, ARNT TACC3 PPI -4.1 and CAL PDZ FP-2 -1.2.
`O=c1cc(CN2CCN(Cc3ccccc3)CC2)c2ccc(O)cc2o1` gave CAL PDZ FP-1 -3.1, Rce1 inhib inactive, AI-2 QS mod 20.5, ARNT TACC3 PPI -0.7 and CAL PDZ FP-2 -1.3.
Screening CN(C[C@H]1N[C@@H](CO)[C@@H]1c1ccc(-c2cccnc2)cc1)C(=O)c1ccccc1 returned ARNT TACC3 PPI -2.7.
Screening Oc1ccc(/C=N/NC(=S)NCCN2CCOCC2)c(O)c1 returned Rce1 inhib inactive, AI-2 QS mod -1.0, ARNT TACC3 PPI 60.3* and CAL PDZ FP-2 0.0.
For CC1CCC(NC(=O)c2ccc3c(c2)S(=O)(=O)c2ccccc2C3=O)CC1 (centres undefined) the results were CAL PDZ FP-1 3.7, Rce1 inhib inactive, AI-2 QS mod 24.0, ARNT TACC3 PPI 4.6 and CAL PDZ FP-2 42.5*.
`Cc1cccc(OCCCC(=O)Nc2ccc3c(c2)OCO3)c1` gave CAL PDZ FP-1 -2.9, Rce1 inhib inactive, AI-2 QS mod 16.6, ARNT TACC3 PPI 0.4 and CAL PDZ FP-2 -2.2.
For COc1ccc(CC(=O)Nc2ccc(S(=O)(=O)NC(C)C)cc2)cc1 the results were CAL PDZ FP-1 -2.0, Rce1 inhib inactive, AI-2 QS mod -53.2, ARNT TACC3 PPI -7.4 and CAL PDZ FP-2 -0.6.
For c1cc(N2CCCCC2)nc(N2CCCCC2)n1 the results were ARNT TACC3 PPI -6.2 and CAL PDZ FP-2 -1.0.
Screening CSc1cccc(NC(=O)CCCOc2ccc(Cl)cc2Cl)c1 returned CAL PDZ FP-1 -4.6, Rce1 inhib inactive, AI-2 QS mod 20.1, ARNT TACC3 PPI -3.4 and CAL PDZ FP-2 0.5.
Screening COC(=O)c1ccc(NC(=O)C2CC3CCC2C3)cc1 (centres undefined) returned CAL PDZ FP-1 32.1*, Rce1 inhib inactive, AI-2 QS mod 28.1, ARNT TACC3 PPI -3.1 and CAL PDZ FP-2 -3.1.
For O=C(COC(=O)c1cccs1)Nc1nnc(-c2ccccc2)o1 the results were CAL PDZ FP-1 10.4, Rce1 inhib inactive, AI-2 QS mod 101.6, ARNT TACC3 PPI 60.6* and CAL PDZ FP-2 -1.8.
Screening CCc1ccc(CN(C)Cc2nc(COc3ccccc3)no2)nc1 returned CAL PDZ FP-1 49.2*, Rce1 inhib inactive, AI-2 QS mod 38.3, ARNT TACC3 PPI -5.2 and CAL PDZ FP-2 -0.1.
COc1ccc(S(=O)(=O)N2CN3CCN(C3)C2)cc1 was read as CAL PDZ FP-1 -3.2, Rce1 inhib inactive, AI-2 QS mod 7.6, ARNT TACC3 PPI -14.3 and CAL PDZ FP-2 0.1.
COC(=O)[C@H](CCSC)NC(=O)Nc1ccc(OC)cc1OC was read as CAL PDZ FP-1 2.1, Rce1 inhib inactive, AI-2 QS mod 11.7, ARNT TACC3 PPI -1.3 and CAL PDZ FP-2 0.9.
`O=C(O)CCN1C(=O)/C(=C\c2ccc(-c3nc4ccccc4s3)o2)SC1=S` gave Rce1 inhib inactive, AI-2 QS mod 12.3, ARNT TACC3 PPI 67.3* and CAL PDZ FP-2 6.9.
For Cc1sc2nc(SCC(=O)Nc3cccc(S(N)(=O)=O)c3)[nH]c(=O)c2c1C the results were CAL PDZ FP-1 -4.5, ARNT TACC3 PPI -7.2 and CAL PDZ FP-2 -1.8.
For O=C(O)c1cccc(NS(=O)(=O)c2ccc(S(=O)(=O)N3CCOCC3)cc2)c1 the results were Rce1 inhib inactive, AI-2 QS mod 25.1, ARNT TACC3 PPI -0.1 and CAL PDZ FP-2 -0.5.
For O=C(CN1CCN(c2ccc(O)cc2)CC1)N1CCc2ccccc21 the results were CAL PDZ FP-1 49.3*, Rce1 inhib inactive, AI-2 QS mod 26.2 and CAL PDZ FP-2 0.2.
`Oc1c(N=Nc2ccccn2)ccc2ccccc12` gave CAL PDZ FP-1 -2.2, Rce1 inhib inactive, AI-2 QS mod 32.0, ARNT TACC3 PPI 63.8* and CAL PDZ FP-2 0.4.
Screening COc1ccc(NC(=S)Nc2ncccc2C)c(OC)c1 returned CAL PDZ FP-1 -1.0, Rce1 inhib inactive, AI-2 QS mod 27.7, ARNT TACC3 PPI 22.9 and CAL PDZ FP-2 -0.5.
Screening CC(=O)NC(Cc1ccc(F)cc1)C(=O)NC1CCN(S(=O)(=O)c2ccccc2)CC1 (centres undefined) returned CAL PDZ FP-1 -3.4, Rce1 inhib inactive, AI-2 QS mod -3.9, ARNT TACC3 PPI -4.0 and CAL PDZ FP-2 -2.0.
For COc1ccc(/C(C)=N\NS(C)(=O)=O)c(OC)c1 the results were CAL PDZ FP-1 -1.8, Rce1 inhib inactive, AI-2 QS mod 16.3, ARNT TACC3 PPI -3.1 and CAL PDZ FP-2 -2.5.
`Cc1cc(C)n2c(C)nnc2c1` gave CAL PDZ FP-1 8.6, Rce1 inhib inactive, AI-2 QS mod 3.5, ARNT TACC3 PPI -5.1 and CAL PDZ FP-2 -1.5.
`Cc1ccccc1NC1=NC(=S)N(c2ccccc2)C12CCOC(C)(C)C2` (centres undefined) gave CAL PDZ FP-1 42.0*, Rce1 inhib inactive, AI-2 QS mod 11.3, ARNT TACC3 PPI 2.1 and CAL PDZ FP-2 16.7.

Screening results as filed in PubChem BioAssay.
